Results as given in ChEMBL document CHEMBL5724801, “EUbOPEN Chemogenomics Library - Multiplex” (2024).
Where “and” joins values, the source holds several entries; their conditions need not be identical. Equal values may be shown once.

Tested on: U2OS
Test: Multiplex assay against U2OS
Type: toxicity, cell-based
Settings: human
Outline: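 Imaging took place on a CQ1 microscope at 37°C and 5% CO2 once compound had been added to live cells stained at seeding with Hoechst33342, BioTracker Green Microtubule Cytoskeleton Dye, MitoTracker Red and Annexin V Alexa Fluor 680. CellPathfinder machine-learning gating classed cells as Hoechst high-intensity objects or normal cells, classed normal cells as having healthy, pyknosed or fragmented nuclei, and classed pyknosed cells as mitotic or apoptotic. Tubulin, mitochondrial-mass and membrane-permeability phenotypes are per cents of the healthy-nucleus cells.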

[1] = 12 h, 1 µM, compound concentration 1 uM
[2] = 12 h, 10 µM, compound concentration 10 uM
[3] = 24 h, 1 µM, compound concentration 1 uM
[4] = 24 h, 10 µM, compound concentration 10 uM
[5] = 48 h, 1 µM, compound concentration 1 uM
[6] = 48 h, 10 µM, compound concentration 10 uM

COc1cc(/C=C(\C#N)C(=O)Nc2nnc(C(F)(F)F)s2)ccc1OCc1ccc(C(F)(F)F)cc1C(F)(F)F
Population Apoptotic (%) [1]: 22.22% and 38.1% | Population Fragmented Nuclei (%) [1]: 1.99% and 4.9% | Population Healthy Nuclei (%) [1]: 89.05% and 80.42% | Population Hoechst High Intensity Objects (%) [1]: 0% | Population Membrane Permeable-Phenotype (%) [1]: 0.84% and 2.61% | Population Mitochondria Different-Phenotype (%) [1]: 0.28% and 6.09% | Population Mitotic Cells (%) [1]: 77.78% and 61.9% | Population Normal (%) [1]: 100% | Population Pyknosed Nuclei (%) [1]: 8.96% and 14.69% | Population Tubulin-Different-Phenotype (%) [1]: 0.56% and 0% | Total Cell Count [1]: 402 and 143 | Population Apoptotic (%) [2]: 36.59% and 47.06% | Population Fragmented Nuclei (%) [2]: 1.77% and 5.29% | Population Healthy Nuclei (%) [2]: 87.88% and 85.71% | Population Hoechst High Intensity Objects (%) [2]: 0% | Population Membrane Permeable-Phenotype (%) [2]: 0.57% and 6.17% | Population Mitochondria Different-Phenotype (%) [2]: 0.29% and 3.09% | Population Mitotic Cells (%) [2]: 63.41% and 52.94% | Population Normal (%) [2]: 100% | Population Pyknosed Nuclei (%) [2]: 10.35% and 8.99% | Population Tubulin-Different-Phenotype (%) [2]: 1.72% and 0% | Total Cell Count [2]: 396 and 189 | Population Apoptotic (%) [3]: 43.86% and 43.48% | Population Fragmented Nuclei (%) [3]: 1.6% and 6.28% | Population Healthy Nuclei (%) [3]: 88.24% and 81.68% | Population Hoechst High Intensity Objects (%) [3]: 0% | Population Membrane Permeable-Phenotype (%) [3]: 0.81% and 3.85% | Population Mitochondria Different-Phenotype (%) [3]: 0% and 5.13% | Population Mitotic Cells (%) [3]: 56.14% and 56.52% | Population Normal (%) [3]: 100% | Population Pyknosed Nuclei (%) [3]: 10.16% and 12.04% | Population Tubulin-Different-Phenotype (%) [3]: 0.81% and 0.64% | Total Cell Count [3]: 561 and 191 | Population Apoptotic (%) [4]: 52.08% and 57.69% | Population Fragmented Nuclei (%) [4]: 0.74% and 3.08% | Population Healthy Nuclei (%) [4]: 90.41% and 85.46% | Population Hoechst High Intensity Objects (%) [4]: 0% | Population Membrane Permeable-Phenotype (%) [4]: 1.43% and 7.22% | Population Mitochondria Different-Phenotype (%) [4]: 0% and 1.03% | Population Mitotic Cells (%) [4]: 47.92% and 42.31% | Population Normal (%) [4]: 100% | Population Pyknosed Nuclei (%) [4]: 8.86% and 11.45% | Population Tubulin-Different-Phenotype (%) [4]: 1.43% and 0.52% | Total Cell Count [4]: 542 and 227 | Population Apoptotic (%) [5]: 46.05% and 40.48% | Population Fragmented Nuclei (%) [5]: 3.37% and 3.16% | Population Healthy Nuclei (%) [5]: 89.31% and 83.54% | Population Hoechst High Intensity Objects (%) [5]: 0% | Population Membrane Permeable-Phenotype (%) [5]: 1.29% and 1.14% | Population Mitochondria Different-Phenotype (%) [5]: 0.11% and 2.65% | Population Mitotic Cells (%) [5]: 53.95% and 59.52% | Population Normal (%) [5]: 100% | Population Pyknosed Nuclei (%) [5]: 7.32% and 13.29% | Population Tubulin-Different-Phenotype (%) [5]: 0.32% and 0% | Population Apoptotic (%) [6]: 40% and 47.5% | Population Fragmented Nuclei (%) [6]: 2.52% and 1.99% | Population Healthy Nuclei (%) [6]: 89.1% and 88.09% | Population Hoechst High Intensity Objects (%) [6]: 0% | Population Membrane Permeable-Phenotype (%) [6]: 0.47% and 3.66% | Population Mitochondria Different-Phenotype (%) [6]: 0% and 0.85% | Population Mitotic Cells (%) [6]: 60% and 52.5% | Population Normal (%) [6]: 100% | Population Pyknosed Nuclei (%) [6]: 8.39% and 9.93% | Population Tubulin-Different-Phenotype (%) [6]: 0.82% and 1.13% | Total Cell Count [6]: 954 and 403

Cc1cc(NC(=O)c2cccc(NC(=O)/C=C/CN(C)C)c2)ccc1Nc1nccc(-c2cccnc2)n1
Population Apoptotic (%) [1]: 27.59% and 30.56% | Population Fragmented Nuclei (%) [1]: 1.96% and 1.23% | Population Healthy Nuclei (%) [1]: 90.93% and 76.69% | Population Hoechst High Intensity Objects (%) [1]: 0% | Population Membrane Permeable-Phenotype (%) [1]: 0.54% and 4% | Population Mitochondria Different-Phenotype (%) [1]: 0% and 11.2% | Population Mitotic Cells (%) [1]: 72.41% and 69.44% | Population Normal (%) [1]: 100% | Population Tubulin-Different-Phenotype (%) [1]: 1.35% and 1.6% | Total Cell Count [1]: 408 and 163 | Population Apoptotic (%) [2]: 30.59% and 26% | Population Fragmented Nuclei (%) [2]: 2.2% and 3.08% | Population Healthy Nuclei (%) [2]: 71.07% and 58.46% | Population Hoechst High Intensity Objects (%) [2]: 0% | Population Membrane Permeable-Phenotype (%) [2]: 61.06% and 84.21% | Population Mitotic Cells (%) [2]: 69.41% and 74% | Population Normal (%) [2]: 100% | Population Pyknosed Nuclei (%) [2]: 26.73% and 38.46% | Population Tubulin-Different-Phenotype (%) [2]: 71.68% and 55.26% | Total Cell Count [2]: 318 and 130 | Population Apoptotic (%) [3]: 35.71% and 38.71% | Population Fragmented Nuclei (%) [3]: 1.26% and 5.24% | Population Healthy Nuclei (%) [3]: 91.2% and 80% | Population Hoechst High Intensity Objects (%) [3]: 0% | Population Membrane Permeable-Phenotype (%) [3]: 0.79% and 4.17% | Population Mitotic Cells (%) [3]: 64.29% and 61.29% | Population Normal (%) [3]: 100% | Population Pyknosed Nuclei (%) [3]: 7.54% and 14.76% | Population Tubulin-Different-Phenotype (%) [3]: 0.79% and 1.19% | Total Cell Count [3]: 557 and 210 | Population Apoptotic (%) [4]: 56.85% and 76.53% | Population Fragmented Nuclei (%) [4]: 2.51% and 3.51% | Population Hoechst High Intensity Objects (%) [4]: 0.31% and 0% | Population Membrane Permeable-Phenotype (%) [4]: 25.44% and 41.67% | Population Mitochondria Different-Phenotype (%) [4]: 21.93% and 41.67% | Population Mitotic Cells (%) [4]: 43.15% and 23.47% | Population Normal (%) [4]: 99.69% and 100% | Population Pyknosed Nuclei (%) [4]: 61.76% and 85.96% | Population Tubulin-Different-Phenotype (%) [4]: 54.39% and 58.33% | Total Cell Count [4]: 320 and 114 | Population Apoptotic (%) [5]: 41.94% and 59.02% | Population Fragmented Nuclei (%) [5]: 4.41% and 6.54% | Population Healthy Nuclei (%) [5]: 86.07% and 73.53% | Population Hoechst High Intensity Objects (%) [5]: 0% and 0.33% | Population Membrane Permeable-Phenotype (%) [5]: 0.6% and 3.11% | Population Mitochondria Different-Phenotype (%) [5]: 0% and 7.56% | Population Mitotic Cells (%) [5]: 58.06% and 40.98% | Population Normal (%) [5]: 100% and 99.67% | Population Pyknosed Nuclei (%) [5]: 9.53% and 19.93% | Population Tubulin-Different-Phenotype (%) [5]: 1.67% and 0.89% | Population Apoptotic (%) [6]: 92.36% and 96.04% | Population Fragmented Nuclei (%) [6]: 3.57% and 4% | Population Healthy Nuclei (%) [6]: 7.14% and 15.2% | Population Hoechst High Intensity Objects (%) [6]: 0% | Population Mitotic Cells (%) [6]: 7.64% and 3.96% | Population Normal (%) [6]: 100% | Population Pyknosed Nuclei (%) [6]: 89.29% and 80.8% | Total Cell Count [6]: 308 and 125

O=C(Nc1cc(C(F)(F)F)ccc1N1CCCCC1)c1ccncc1
Population Apoptotic (%) [1]: 66.67% and 37.5% | Population Fragmented Nuclei (%) [1]: 2.62% and 1.94% | Population Healthy Nuclei (%) [1]: 90.31% and 82.58% | Population Hoechst High Intensity Objects (%) [1]: 0% | Population Membrane Permeable-Phenotype (%) [1]: 1.74% and 3.12% | Population Mitochondria Different-Phenotype (%) [1]: 0% and 2.34% | Population Mitotic Cells (%) [1]: 33.33% and 62.5% | Population Normal (%) [1]: 100% | Population Pyknosed Nuclei (%) [1]: 7.07% and 15.48% | Population Tubulin-Different-Phenotype (%) [1]: 1.16% and 0.78% | Total Cell Count [1]: 382 and 155 | Population Apoptotic (%) [2]: 32.65% and 31.25% | Population Fragmented Nuclei (%) [2]: 1.78% and 5.19% | Population Healthy Nuclei (%) [2]: 87.31% and 74.03% | Population Hoechst High Intensity Objects (%) [2]: 0% | Population Membrane Permeable-Phenotype (%) [2]: 2.81% and 6.14% | Population Mitotic Cells (%) [2]: 67.35% and 68.75% | Population Normal (%) [2]: 100% | Population Pyknosed Nuclei (%) [2]: 10.91% and 20.78% | Population Tubulin-Different-Phenotype (%) [2]: 6.89% and 7.89% | Total Cell Count [2]: 449 and 154 | Population Apoptotic (%) [3]: 24.39% and 47.37% | Population Fragmented Nuclei (%) [3]: 2.34% and 1.57% | Population Healthy Nuclei (%) [3]: 89.65% and 88.48% | Population Hoechst High Intensity Objects (%) [3]: 0% | Population Membrane Permeable-Phenotype (%) [3]: 0.65% and 1.78% | Population Mitochondria Different-Phenotype (%) [3]: 0.22% and 4.73% | Population Mitotic Cells (%) [3]: 75.61% and 52.63% | Population Normal (%) [3]: 100% | Population Pyknosed Nuclei (%) [3]: 8.01% and 9.95% | Population Tubulin-Different-Phenotype (%) [3]: 1.09% and 0.59% | Total Cell Count [3]: 512 and 191 | Population Apoptotic (%) [4]: 35.62% and 25.81% | Population Fragmented Nuclei (%) [4]: 1.19% and 3.28% | Population Healthy Nuclei (%) [4]: 86.37% and 79.78% | Population Hoechst High Intensity Objects (%) [4]: 0% | Population Membrane Permeable-Phenotype (%) [4]: 1.18% and 2.05% | Population Mitotic Cells (%) [4]: 64.38% and 74.19% | Population Normal (%) [4]: 100% | Population Pyknosed Nuclei (%) [4]: 12.44% and 16.94% | Population Tubulin-Different-Phenotype (%) [4]: 5.13% and 1.37% | Population Apoptotic (%) [5]: 36.36% and 35.71% | Population Fragmented Nuclei (%) [5]: 3.47% and 3.02% | Population Healthy Nuclei (%) [5]: 86.98% and 88.52% | Population Hoechst High Intensity Objects (%) [5]: 0% | Population Membrane Permeable-Phenotype (%) [5]: 1% and 4.1% | Population Mitochondria Different-Phenotype (%) [5]: 0.37% and 3.75% | Population Mitotic Cells (%) [5]: 63.64% and 64.29% | Population Normal (%) [5]: 100% | Population Pyknosed Nuclei (%) [5]: 9.54% and 8.46% | Population Tubulin-Different-Phenotype (%) [5]: 1.37% and 2.05% | Total Cell Count [5]: 922 and 331 | Population Apoptotic (%) [6]: 47.54% and 53.06% | Population Fragmented Nuclei (%) [6]: 2.11% and 4.76% | Population Healthy Nuclei (%) [6]: 86.22% and 78.57% | Population Hoechst High Intensity Objects (%) [6]: 0.19% and 0% | Population Membrane Permeable-Phenotype (%) [6]: 1.66% and 1.73% | Population Mitotic Cells (%) [6]: 52.46% and 46.94% | Population Normal (%) [6]: 99.81% and 100% | Population Pyknosed Nuclei (%) [6]: 11.67% and 16.67% | Population Tubulin-Different-Phenotype (%) [6]: 4.55% and 3.03%
